From ChEMBL document CHEMBL1150419, “Structure-activity relationships of a peptide inhibitor of the human FcRn:human IgG interaction” (Bioorg Med Chem, 2008)
Bridge positions count the residues as written; N and C are the ends. Peptide text beside a SMILES is read from it.

Key:
[1] = biological target: T1, IgG receptor FcRn large subunit p51 (Homo sapiens, UniProt P55899); test: Inhibition of human IgG binding to soluble human FcRn by ELISA
Procedure, shortened: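 Biotinylated soluble human FcRn immobilized on neutravidin plates, incubated with hIgG (3 nM, constant) and peptide at varying concentrations for 2 h at 37 °C. After washing, bound hIgG detected with peroxidase-conjugated hIgG-specific Fab fragments.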

[2] = Stability in presence of subtilisin assessed as intact peptide after 1 hr; assay type: ADME; settings: subtilisin (protease solution); read-out: Stability
Procedure, shortened: (§1)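 Peptide dissolved in PBS at 0.3 mg/mL and treated with a 470-fold molar excess of Subtilisin Carlsberg. The fraction of intact peptide remaining was recorded.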

[3] = Stability in presence of subtilisin assessed as intact peptide after 18 hrs; assay type: ADME; settings: subtilisin (protease solution); read-out: Stability; procedure, shortened: as §1
[4] = biological target: T1, IgG receptor FcRn large subunit p51; test: Binding affinity to human FcRn at pH 6 by surface plasmon resonance assay
Procedure, shortened: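 Soluble human FcRn coupled to the dextran surface of a CM5 chip; peptide dilutions flowed over the chip. The equilibrium response at each dilution was plotted against concentration and fitted to a steady-state affinity model to give Kd.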

[5] = biological target: T1, IgG receptor FcRn large subunit p51; test: Binding affinity to human FcRn at pH 7.4 by surface plasmon resonance assay
Procedure, shortened: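 Soluble human FcRn coupled to the dextran surface of a CM5 chip; peptide dilutions flowed over the chip. Equilibrium response at each dilution plotted against concentration, and Kd fitted with a steady-state affinity model.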

T1 sequence (P55899 whole entry, the tested form may be a part): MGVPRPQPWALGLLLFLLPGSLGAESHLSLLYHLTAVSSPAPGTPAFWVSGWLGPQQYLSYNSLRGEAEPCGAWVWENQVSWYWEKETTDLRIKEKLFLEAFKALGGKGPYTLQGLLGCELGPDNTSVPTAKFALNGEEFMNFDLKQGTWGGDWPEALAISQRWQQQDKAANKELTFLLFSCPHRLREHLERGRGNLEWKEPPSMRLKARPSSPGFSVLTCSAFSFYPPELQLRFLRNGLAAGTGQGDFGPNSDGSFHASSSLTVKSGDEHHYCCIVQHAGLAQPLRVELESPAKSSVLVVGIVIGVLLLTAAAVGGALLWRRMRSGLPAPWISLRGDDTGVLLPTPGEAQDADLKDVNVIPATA

IC50 [1] [µM]	remaining at 1 h [2] [%]	remaining at 18 h [3] [%]	Kd [4] [µM]	Kd [5] [µM]	SMILES
8	100	95			CC(C)C[C@@H](C(=O)N[C@@H](Cc1ccc(O)cc1)C(=O)N1CCC[C@H]1C(=O)N[C@@H](CS)C(=O)O)N(C)C(=O)CNC(=O)[C@@H](C)NC(=O)[C@H](Cc1ccccc1)NC(=O)[C@H](Cc1cnc[nH]1)NC(=O)CNC(=O)[C@@H](C)N(C)C(=O)[C@@H](NC(=O)[C@H](Cc1ccccc1)NC(=O)[C@@H](N)CCCNC(=N)N)C(C)(C)S
39	5	0	18.3		C[C@@H](O)[C@H](NC(=O)[C@@H](NC(=O)[C@H](Cc1ccccc1)NC(=O)[C@H](CCCN=C(N)N)NC(=O)[C@@H](N)CCC(N)=O)C(C)(C)S)C(=O)NCC(=O)N[C@@H](Cc1cnc[nH]1)C(=O)N[C@@H](Cc1ccccc1)C(=O)N[C@H](Cc1ccccc1)C(=O)NCC(=O)N1CCC[C@H]1C(=O)N[C@@H](Cc1ccc(O)cc1)C(=O)N1CCC[C@H]1C(=O)N[C@@H](CS)C(=O)N[C@@H](CC(N)=O)C(=O)NCC(=O)N1CCC[C@H]1C(=O)O
2	5	0	0.25		CC(C)C[C@H](NC(=O)CNC(=O)CNC(=O)[C@H](Cc1ccccc1)NC(=O)[C@H](Cc1cnc[nH]1)NC(=O)CNC(=O)[C@@H](NC(=O)[C@@H](NC(=O)[C@H](Cc1ccccc1)NC(=O)[C@H](CCCNC(=N)N)NC(=O)[C@@H](N)CCC(N)=O)C(C)(C)S)[C@@H](C)O)C(=O)N[C@@H](Cc1ccc(O)cc1)C(=O)N1CCC[C@H]1C(=O)N[C@@H](CS)C(=O)N[C@@H](CC(N)=O)C(=O)NCC(=O)N1CCC[C@H]1C(=O)O
64			22	78	CC[C@H](C)[C@H](NC(=O)[C@@H](NC(=O)[C@@H](N)CCCCN)[C@@H](C)CC)C(=O)N[C@H]1CSSC[C@@H](C(=O)N[C@@H](CCC(N)=O)C(=O)NCC(=O)N[C@@H](CCCCN)C(=O)O)NC(=O)[C@H](Cc2ccc(O)cc2)NC(=O)[C@H](CCSC)NC(=O)CNC(=O)CNC(=O)[C@H](Cc2ccccc2)NC(=O)[C@H](Cc2cnc[nH]2)NC(=O)CNC(=O)[C@@H]2CCCN2C(=O)[C@H](CO)NC1=O (H-KIICSPGHFGGMYCQGK-OH; disulfide 4-14)
